Assays:
[1] = compound: O=S1(=O)C=C(Sc2nnc(-c3ccccc3)o2)c2ccccc21; test: Inhibition of recombinant Cryptococcus neoformans His-tagged IMPDH expressed in Escherichia coli BL21 (DE3) at 0.3 uM assessed as Kcat for substrate using IMP as fixed substrate at 500 uM and NAD as second substrate with varying concentrations of 31.25 to 1300 uM (reference value: 1.5 /s)
[2] = compound: COc1ccccc1-c1nnc(SC2=CS(=O)(=O)c3ccccc32)o1; test: (§1) Inhibition of recombinant Cryptococcus neoformans His-tagged IMPDH expressed in Escherichia coli BL21 (DE3) at 2.5 uM assessed as Km for substrate using IMP as fixed substrate at 500 uM and NAD as second substrate with varying concentrations of 31.25 to 1300 uM (reference value: 257.5 +/- 23 microM)
Outline: (§2)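 Recombinant C. neoformans IMPDH, 100 nM final, reaction started by adding enzyme. NADH production monitored at 340 nm. Inhibitor series ran from 20 to 0.31 µM; MPA tested at 312 to 39 nM. Km and Vmax fitted to the Michaelis–Menten equation; inhibition type taken from shifts in Km and Vmax.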

[3] = compound: O=S1(=O)C=C(Sc2nnc(-c3ccccc3)o2)c2ccccc21; test: as §1
Outline: as §2

[4] = substrate: COc1c(C)c2c(c(O)c1C/C=C(\C)CCC(=O)O)C(=O)OC2; settings: Cryptococcus neoformans; 0.039 uM
[5] = substrate: COc1c(C)c2c(c(O)c1C/C=C(\C)CCC(=O)O)C(=O)OC2; settings: Cryptococcus neoformans; 0.078 uM
[6] = substrate: COc1c(C)c2c(c(O)c1C/C=C(\C)CCC(=O)O)C(=O)OC2; settings: Cryptococcus neoformans; 0.078 uM; remark: listed apart in the source
[7] = compound: COc1ccccc1-c1nnc(SC2=CS(=O)(=O)c3ccccc32)o1; test: (§3) Inhibition of recombinant Cryptococcus neoformans His-tagged IMPDH expressed in Escherichia coli BL21 (DE3) at 2.5 uM assessed as Km for substrate using NAD as fixed substrate at 700 uM and IMP as second substrate with varying concentrations of 25 to 800 uM (reference value: 257.5 +/- 23 microM)
Outline: as §2

[8] = compound: O=S1(=O)C=C(Sc2nnc(-c3ccccc3)o2)c2ccccc21; test: as §3
Outline: as §2

[9] = substrate: COc1c(C)c2c(c(O)c1C/C=C(\C)CCC(=O)O)C(=O)OC2; settings: Cryptococcus neoformans; 0.078 uM; remark: listed apart in the source
[10] = compound: COc1ccccc1-c1nnc(SC2=CS(=O)(=O)c3ccccc32)o1; test: (§4) Inhibition of recombinant Cryptococcus neoformans His-tagged IMPDH expressed in Escherichia coli BL21 (DE3) at 0.3 uM assessed as Kcat for substrate using NAD as fixed substrate at 700 uM and IMP as second substrate with varying concentrations of 25 to 800 uM (reference value: 21.5 /s)
Outline: as §2

[11] = compound: O=S1(=O)C=C(Sc2nnc(-c3ccccc3)o2)c2ccccc21; test: as §4
Outline: as §2

[12] = compound: COc1ccccc1-c1nnc(SC2=CS(=O)(=O)c3ccccc32)o1; test: (§5) Inhibition of recombinant Cryptococcus neoformans His-tagged IMPDH expressed in Escherichia coli BL21 (DE3) at 10 uM assessed as Kcat for substrate using NAD as fixed substrate at 700 uM and IMP as second substrate with varying concentrations of 25 to 800 uM (reference value: 21.5 /s)
Outline: as §2

[13] = compound: O=S1(=O)C=C(Sc2nnc(-c3ccccc3)o2)c2ccccc21; test: as §5
Outline: as §2

[14] = substrate: COc1c(C)c2c(c(O)c1C/C=C(\C)CCC(=O)O)C(=O)OC2; settings: Cryptococcus neoformans; 0.156 uM
[15] = substrate: COc1c(C)c2c(c(O)c1C/C=C(\C)CCC(=O)O)C(=O)OC2; settings: Cryptococcus neoformans; 0.039 uM; remark: listed apart in the source
[16] = compound: COc1ccccc1-c1nnc(SC2=CS(=O)(=O)c3ccccc32)o1; test: Inhibition of recombinant Cryptococcus neoformans His-tagged IMPDH expressed in Escherichia coli BL21 (DE3) at 0.3 uM assessed as Kcat for substrate using IMP as fixed substrate at 500 uM and NAD as second substrate with varying concentrations of 31.25 to 1300 uM (reference value: 21.5 /s)
Outline: as §2

[17] = compound: COc1ccccc1-c1nnc(SC2=CS(=O)(=O)c3ccccc32)o1; test: (§6) Inhibition of recombinant Cryptococcus neoformans His-tagged IMPDH expressed in Escherichia coli BL21 (DE3) at 2.5 uM assessed as Vmax for substrate using NAD as fixed substrate at 700 uM and IMP as second substrate with varying concentrations of 25 to 800 uM (reference value: 1.5 microM/min)
Outline: as §2

[18] = compound: O=S1(=O)C=C(Sc2nnc(-c3ccccc3)o2)c2ccccc21; test: as §6
Outline: as §2

[19] = substrate: COc1c(C)c2c(c(O)c1C/C=C(\C)CCC(=O)O)C(=O)OC2; settings: Cryptococcus neoformans; 0.078 uM; remark: listed apart in the source
[20] = substrate: COc1c(C)c2c(c(O)c1C/C=C(\C)CCC(=O)O)C(=O)OC2; settings: Cryptococcus neoformans; 0.156 uM; remark: listed apart in the source
[21] = substrate: COc1c(C)c2c(c(O)c1C/C=C(\C)CCC(=O)O)C(=O)OC2; settings: Cryptococcus neoformans; 0.039 uM; remark: listed apart in the source
[22] = substrate: COc1c(C)c2c(c(O)c1C/C=C(\C)CCC(=O)O)C(=O)OC2; settings: Cryptococcus neoformans; 0.078 uM; remark: listed apart in the source
[23] = compound: COc1ccccc1-c1nnc(SC2=CS(=O)(=O)c3ccccc32)o1; test: (§7) Inhibition of recombinant Cryptococcus neoformans His-tagged IMPDH expressed in Escherichia coli BL21 (DE3) at 0.3 uM assessed as Vmax for substrate using IMP as fixed substrate at 500 uM and NAD as second substrate with varying concentrations of 31.25 to 1300 uM (reference value: 1.5 microM/min)
Outline: as §2

[24] = compound: O=S1(=O)C=C(Sc2nnc(-c3ccccc3)o2)c2ccccc21; test: as §7
Outline: as §2

[25] = substrate: COc1c(C)c2c(c(O)c1C/C=C(\C)CCC(=O)O)C(=O)OC2; settings: Cryptococcus neoformans; 0.039 uM; remark: listed apart in the source
[26] = compound: COc1ccccc1-c1nnc(SC2=CS(=O)(=O)c3ccccc32)o1; test: (§8) Inhibition of recombinant Cryptococcus neoformans His-tagged IMPDH expressed in Escherichia coli BL21 (DE3) at 10 uM assessed as Vmax for substrate using IMP as fixed substrate at 500 uM and NAD as second substrate with varying concentrations of 31.25 to 1300 uM (reference value: 1.5 microM/min)
Outline: as §2

[27] = compound: O=S1(=O)C=C(Sc2nnc(-c3ccccc3)o2)c2ccccc21; test: as §8
Outline: as §2

B1: Inosine-5'-monophosphate dehydrogenase (Cryptococcus neoformans var. neoformans serotype D (strain JEC21 /ATCC MYA-565) (Filobasidiella neoformans)), Q5KP44 (protein)
chain: MADTNPNAPPRSDSLLNPADALKYLEEYPRGDGLSLQELMDSRKNGGLTYNDFLVLPGHISFPASDVSLQSRATKNIVLNTPFLSSPMDTVTEDRMAIALALHGGLGIIHHNCSAEEQAAMVRRVKKYENGFITDPLCLGPDATVGDVLEIKAKFGFCGVPITETGAPNSKLLGIVTGRDVQFQDAETPIKSVMTTEVVTGSSPITLEKANSLLRETKKGKLPIVDSNGHLVSLVARSDLLKNQNYPYASKVPESKQLYCGAAIGTRPGDKDRLKLLAEAGLDVVVLDSSQGDSVYQIEFIKWIKQTYPKIEIIAGNVVTREQAAQLIAAGADGLRIGMGSGSICITQEVMAVGRPQGTAVYAVAEFASRFGIPCIADGGIGNIGHIAKALALGASAVMMGGLLAGTTESPGEYFYHEGKRVKVYRGMGSIEAMEHTQRGSASGKRSILNLDNAATARYFSEADAVKVAQGVSGDVADKGSINKFVPYLFTGLQHSFQDAGVKSVSELHSCARSGSLRFELRTASAQLEGGVHGLNSYTKRLFA
- kcat [1]: 1.5 s⁻¹
- Km [2]: 358 µM
- Km [3]: 336 µM
- Km [4]: 200 µM
- Km [5]: 137 µM
- kcat [6]: 0.6 s⁻¹
- Km [7]: 165 µM
- Km [8]: 187 µM
- Vmax [9]: 0.6 µM/min
- kcat [10]: 1.4 s⁻¹
- kcat [11]: 1.1 s⁻¹
- kcat [12]: 0.7 s⁻¹
- kcat [13]: 0.6 s⁻¹
- Vmax [14]: 0.26 µM/min
- Km [15]: 64 µM
- kcat [16]: 1.5 s⁻¹
- Vmax [17]: 1 µM/min
- Vmax [18]: 0.9 µM/min
- kcat [19]: 0.6 s⁻¹
- kcat [20]: 0.3 s⁻¹
- Vmax [21]: 1.1 µM/min
- Vmax [22]: 0.6 µM/min
- Vmax [23]: 1.5 µM/min
- Vmax [24]: 1.5 µM/min
- kcat [25]: 1.1 s⁻¹
- Vmax [26]: 1 µM/min
- Vmax [27]: 1 µM/min
